Target: T1, Secreted frizzled-related protein 1 (Homo sapiens, UniProt Q8N474)
T1 sequence (Q8N474 whole entry): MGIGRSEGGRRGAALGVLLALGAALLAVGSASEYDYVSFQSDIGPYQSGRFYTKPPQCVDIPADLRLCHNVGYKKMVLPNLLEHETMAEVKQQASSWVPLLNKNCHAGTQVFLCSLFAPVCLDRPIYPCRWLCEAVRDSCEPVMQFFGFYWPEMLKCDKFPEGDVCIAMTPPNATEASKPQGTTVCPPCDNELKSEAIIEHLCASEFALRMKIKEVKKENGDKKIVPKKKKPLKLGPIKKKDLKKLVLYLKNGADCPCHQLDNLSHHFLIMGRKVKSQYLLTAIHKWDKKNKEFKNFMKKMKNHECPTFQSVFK
Experiment: Binding affinity to human recombinant sFRP1 by surface plasmon resonance assay
Procedure, shortened: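 Biotinylated low-molecular-weight heparin was captured on a neutravidin surface. Protein at varying concentrations was mixed with a hexasaccharide dilution series and injected. Free protein was read from a quadratic slope-vs-concentration standard curve. KD = [P_free][H_total]/[P_bound], averaged over three hexasaccharide concentrations.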

SMILES: NCCCCCO[C@H]1O[C@H](CO)[C@@H](O[C@@H]2O[C@@H](C(=O)O)[C@@H](O[C@H]3O[C@H](CO)[C@@H](O[C@@H]4O[C@@H](C(=O)O)[C@@H](O[C@H]5O[C@H](CO)[C@@H](O[C@@H]6O[C@@H](C(=O)O)[C@@H](O)[C@H](O)[C@H]6OS(=O)(=O)O)[C@H](O)[C@H]5NS(=O)(=O)O)[C@H](O)[C@H]4OS(=O)(=O)O)[C@H](O)[C@H]3NS(=O)(=O)O)[C@H](O)[C@H]2OS(=O)(=O)O)[C@H](O)[C@H]1NS(=O)(=O)O
- Kd: 9 µM

— ChEMBL document CHEMBL3286317, “Synthesis and biological evaluation of a unique heparin mimetic hexasaccharide for structure-activity relationship studies” (J Med Chem, 2014)
